Drawing on PubChem BioAssay, this text covers outcome for 40 compounds.

Structures are written as SMILES. Active and inactive are the calls of the source.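 How the source made its calls: active means primary screen active whose calcium signal fell more than 3 SD beyond the full-serotonin control mean in both duplicate plates; inactive means the rest.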

The assay can be described thus: serotonin-gated TRPC4 signal block – cell-based, second counter screen, HEK293 TRPC4/5HT1a, Fluo-4, counter-screen for TRPC4 inhibitor project, confirmation (AID 434978).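 Further: serotonin given first at submaximal then at maximal dose after compound preincubation.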 The note with it: Fluo-4 calcium flux, at 10 µM, serotonin added to trigger calcium flux. Put shortly:
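Test system: HEK293 cells stably co-expressing TRPC4 channel and 5HT1a serotonin receptor / Schedule: three 110 s phases (compound, two serotonin additions) / Measured by: kinetic Fluo-4 fluorescence readout of calcium flux / Benchmarks: maximal serotonin stimulation controls / Repeats: duplicate plates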
Background: Counterscreens check selectivity or assay interference.
On to `Cc1cc(-c2ccc(C)c(S(=O)(=O)NCCCN(Cc3ccccc3)C(C)C)c2)on1`, for which the outcome was inactive. Take `CCc1nc(NCCc2ccccn2)c2nnn(Cc3ccccc3F)c2n1`: the result was inactive. In the case of `Cc1sc2ncnc(NCC(C)(C)N3CCOCC3)c2c1C`, the result was inactive.

Regarding `Cc1ccc(N2CCN(c3ccc(NCc4nc5ccccc5n4C)cc3)CC2)cc1`, the result was inactive. With `COc1ccc(C(CNC(=O)CN2C(=O)NC3(CCCC3)C2=O)N(C)C)cc1` (stereo not given), the outcome was inactive. The value for `Cc1cccc(NC(=S)NCC(c2cccnc2)N(C)C)c1C` (stereo not given) was “inactive”; that for `Cc1ccccc1OCC(=O)NNC(=S)NC(=O)c1ccco1` was “inactive”. `Cc1ccc(Sc2cc(C(=O)NCCN(C)C)c3ccccc3n2)cc1`: the outcome was inactive. The value for `O=C(O)c1ccc(-c2ccc(/C=c3/sc4nc5ccccc5n4c3=O)o2)cc1Cl` was “inactive”. Take `Cc1ccccc1C(=O)NNC(=S)NC(=O)c1ccccc1`: the result was inactive.

Consider `CN(C)C(CNC(=O)c1ccc2ccccc2n1)c1ccccc1` (stereo not given), for which the result was inactive.

On to `Cc1cc(NC(=O)CN2CCc3ccccc3C2)nc2c1c(=O)oc1ccccc12`, for which the result was inactive. With `Cn1c(CN2CCN(c3cccc(Cl)c3)CC2)nc2ccccc21`, the result was inactive.

On to `CN(C)C(CNC(=O)c1cnc(Cl)c(Cl)c1)c1ccccc1` (stereo not given), for which the outcome was inactive. The value for `Cc1ccc(Cl)cc1NC(=O)CNCC(c1ccccc1)N(C)C` (stereo not given) was “inactive”; that for `CN(C)CCCN(C(=O)c1ccc(S(=O)(=O)N2CCOCC2)cc1)c1nc2ccc(F)cc2s1` was “inactive”; that for `CN(C)CCN(C(=O)c1cccc2ccccc12)c1nc2cc3c(cc2s1)OCO3` was “inactive”.

Take `Cc1ccc2c(C)c(C(=O)N(Cc3cccs3)C3CCS(=O)(=O)C3)oc2c1` (stereo not given): the result was inactive.

As for `CCN1CCN(c2c(Cl)cccc2NC(=O)c2ccc3nsnc3c2)CC1`, the outcome was inactive. With `O=C(C1CCCN(Cc2ccncc2)C1)N1CCc2ccccc2C1` (stereo not given), the result was inactive.

For `CCN(c1ccccc1)S(=O)(=O)c1ccc(C(=O)N(CCCN(C)C)c2nc3cc4c(cc3s2)OCO4)cc1`, the outcome was inactive. The value for `CC1CCCN(CCCNC(=O)c2ccc3c(c2)N(Cc2ccccc2F)C(=O)c2ccccc2S3(=O)=O)C1` (stereo not given) was “inactive”; that for `O=C(Nc1nnc(-c2ccccc2Cl)o1)c1nc2ccccc2s1` was “inactive”.

For the compound `COc1ccc(C(=O)NC(=S)NNC(=O)CCc2ccccc2)cc1`, the result was inactive. Regarding `Cc1cc(-c2nn(-c3ccccc3F)cc2CNCCc2cnc[nH]2)c(C)s1`, the outcome was inactive.

On to `Cc1ccc(C(=O)NC(=S)NNC(=O)c2ccccc2)cc1`, for which the result was inactive.

Consider `Cc1csc2c(N3CCN(C(=O)NC(C)(C)C)CC3)ncnc12`, for which the outcome was inactive.

In the case of `COC(=O)[C@@]1(Cc2ccc(F)cc2)[C@H]2c3cc(C(=O)N(C)C)n(CCc4ccccn4)c3C[C@H]2CN1C(=O)c1ccccc1`, the result was inactive. For `CN(CCc1ccccn1)C(=O)CC1C(=O)NCCN1Cc1ccccc1C(F)(F)F` (stereo not given), the outcome was inactive. As for `COc1cc(/C=C/C(=O)c2ccc3c(c2)OCO3)cc(Cl)c1O`, the outcome was inactive. Regarding `CCn1c(N2CCN(C(=O)Nc3ccc(F)cc3)CC2)nc2ccccc21`, the result was inactive. The value for `O=S(=O)(c1ccccc1)c1nnn2c1nc(NC1CCN(Cc3ccccc3)CC1)c1cc(Cl)ccc12` was “inactive”. As for `CCOC(=O)c1oc2ccc(OC)cc2c1NC(=O)CN1CCN(C)CC1`, the outcome was inactive. Consider `C=CCn1c(CCNC(=O)C(C)(C)C)nc2ccccc21`, for which the outcome was inactive. The value for `CCOC(=O)C1(CCOc2ccccc2)CCN(Cc2ccc3c(c2)OCCO3)CC1` was “inactive”; that for `Cc1cc(C)n(-c2nc(SCCN(C)C)c3c4c(sc3n2)CCCC4)n1` was “inactive”; that for `COc1cc(OC)cc(C(=O)NC2CCCN(Cc3ccc(Cl)cc3)C2)c1` (stereo not given) was “inactive”.

For `CN(C)C(CNC(=O)CCc1c[nH]c2ccccc12)c1ccccc1` (stereo not given), the outcome was inactive. For the compound `CCCCN(CC)CCCNC(=O)Cn1nc(Cc2ccncc2)c2ccccc2c1=O`, the result was inactive. The value for `COC(=O)C1=C(C)N(Cc2ccccc2)C(=NCCc2ccccn2)N[C@H]1c1cccc(F)c1` was “inactive”.
